Experimental data as given in ChEMBL document CHEMBL3769403, “Carbonic anhydrase activators: Activation of the β-carbonic anhydrase from Malassezia globosa with amines and amino acids” (Bioorg Med Chem Lett, 2016).

These compounds were tested on Malassezia globosa (assay: Activation of Malassezia globosa beta-carbonic anhydrase incubated for 15 mins prior to testing by stopped flow CO2 hydrase method). Conditions: not given.
In short: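 Recombinant M. globosa β-CA (12.1 nM in assay; enzymes 10-14 nM) preincubated with activator 15 min at room temperature. CO2 hydration followed 10 s at 25 °C by stopped-flow, phenol red 0.2 mM at 557 nm, 20 mM Tris pH 8.3, 20 mM NaClO4; CO2 0.17-17 mM. Initial velocities from the first 5-10% of at least six traces, uncatalyzed rate subtracted; KA from the competitive steady-state equation; mean of 3 assays.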
Compound N[C@@H](Cc1ccc(O)cc1)C(=O)O has a KA of 15.7 µM.
Compound N[C@@H](Cc1c[nH]cn1)C(=O)O has a KA of 29.3 µM.
In the case of N[C@H](Cc1ccc(O)c(O)c1)C(=O)O, the KA is reported as 13.7 µM.
In the case of N[C@@H](Cc1c[nH]c2ccccc12)C(=O)O, the KA is reported as 10.1 µM.
With NCCN1CCNCC1 the KA was 0.81 µM.
For N[C@H](Cc1ccc(O)cc1)C(=O)O, the KA was 25.1 µM.
N[C@H](Cc1c[nH]cn1)C(=O)O gave a KA of 18.1 µM.
NCCN1CCOCC1 gave a KA of 5.82 µM.
N[C@H](Cc1ccccc1)C(=O)O gave a KA of 10.7 µM.
NCCc1ccc(O)c(O)c1 gave a KA of 9.43 µM.
Work on NCCc1c[nH]cn1 yielded a KA of 10.9 µM.
Work on N[C@H](Cc1c[nH]c2ccccc12)C(=O)O yielded a KA of 12.5 µM.
For NCCc1c[nH]c2ccc(O)cc12, the KA was 14.2 µM.
In the case of Nc1ccc(C[C@H](N)C(=O)O)cc1, the KA is reported as 13.4 µM.
Work on N[C@@H](Cc1ccccc1)C(=O)O yielded a KA of 34.1 µM.
With N[C@@H](Cc1ccc(O)c(O)c1)C(=O)O the KA was 8.31 µM.
CNC[C@H](O)c1ccc(O)c(O)c1 was tested, and the KA was 0.72 µM.
Compound NCCc1ccccn1 has a KA of 7.3 µM.
With NCc1ccccn1 the KA was 6.12 µM.

The compounds below were run on Malassezia globosa. Conditions: 10 uM.
NCCc1c[nH]cn1 was tested, and the kcat was 18.5 ×10⁵ /s.
